From ChEMBL document CHEMBL2440058, “Synthesis and structure-activity relationship studies of novel dihydropyridones as androgen receptor modulators” (J Med Chem, 2013)
Activity calls are given as the source filed them.

Each compound was assayed against T1, Androgen receptor (Homo sapiens) (UniProt P10275) (assay: Inhibition of androgen receptor in human LNCAP cells assessed as decrease in PSA mRNA expression at 5 uM by RT-PCR analysis relative to control). Conditions: not given.
T1 sequence (whole entry): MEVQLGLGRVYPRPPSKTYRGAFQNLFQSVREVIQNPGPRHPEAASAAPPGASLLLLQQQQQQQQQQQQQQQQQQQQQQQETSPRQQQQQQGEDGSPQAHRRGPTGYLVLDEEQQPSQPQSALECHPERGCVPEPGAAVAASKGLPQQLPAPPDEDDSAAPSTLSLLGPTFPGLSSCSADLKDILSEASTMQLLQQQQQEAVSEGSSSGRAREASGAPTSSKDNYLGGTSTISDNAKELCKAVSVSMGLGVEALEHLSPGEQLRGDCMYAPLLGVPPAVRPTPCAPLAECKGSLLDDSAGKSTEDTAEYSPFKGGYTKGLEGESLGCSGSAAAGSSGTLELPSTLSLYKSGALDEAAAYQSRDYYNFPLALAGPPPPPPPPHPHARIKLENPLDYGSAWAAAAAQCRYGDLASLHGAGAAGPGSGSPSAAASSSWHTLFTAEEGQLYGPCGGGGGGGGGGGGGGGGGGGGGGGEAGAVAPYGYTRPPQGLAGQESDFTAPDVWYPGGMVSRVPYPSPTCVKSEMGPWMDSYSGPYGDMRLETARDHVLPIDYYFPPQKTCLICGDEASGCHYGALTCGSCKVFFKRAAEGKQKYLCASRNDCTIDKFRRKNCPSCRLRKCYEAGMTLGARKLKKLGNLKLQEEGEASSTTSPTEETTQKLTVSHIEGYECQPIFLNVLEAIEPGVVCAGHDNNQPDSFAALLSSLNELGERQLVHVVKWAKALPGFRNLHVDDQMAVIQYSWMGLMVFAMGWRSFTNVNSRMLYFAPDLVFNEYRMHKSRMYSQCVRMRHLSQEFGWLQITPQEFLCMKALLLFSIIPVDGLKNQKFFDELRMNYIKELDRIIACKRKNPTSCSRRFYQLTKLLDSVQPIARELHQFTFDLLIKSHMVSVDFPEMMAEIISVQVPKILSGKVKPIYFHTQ
Format: cell-based
Method in brief: (§1)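 LNCaP cells grown in RPMI 1640 with 10% FBS at 37°C. Transcript levels measured by real-time RT-PCR with rRNA as the reference gene. Relative RNA calculated from threshold cycles by the comparative Ct method.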

Compound | inhibition
O=C(O[C@H]1C(=O)C=CN(C(=O)/C=C/c2ccccc2)[C@@H]1c1ccccc1)c1ccc(F)cc1C(F)(F)F (racemic) | Active
CC(C)(C)[Si](C)(C)O[C@H]1C(=O)C=CN(C(=O)C2CC2)[C@@H]1c1ccc2c(c1)OCO2 (racemic) | 90%
CC(C)(C)[Si](C)(C)O[C@H]1C(=O)C=CN(C(=O)Cc2ccccc2)[C@@H]1c1ccc2c(c1)OCO2 (racemic) | 90%
CC(C)(C)[Si](C)(C)O[C@H]1C(=O)C=CN(C(=O)Oc2ccccc2)[C@@H]1c1ccc2c(c1)OCO2 (racemic) | 90%
CC(C)(C)[Si](C)(C)O[C@H]1C(=O)C=CN(C(=O)Oc2ccccc2)[C@@H]1c1ccccc1 (racemic) | 90%
CC(C)(C)[Si](C)(C)O[C@H]1C(=O)C=CN(C(=O)c2ccc(C(F)(F)F)nc2)[C@@H]1c1ccc2c(c1)OCO2 (racemic) | 90%
CC(C)(C)[Si](C)(C)O[C@H]1C(=O)C=CN[C@@H]1c1ccc2c(c1)OCO2 (racemic) | 90%
CC(C)=C[C@@H]1[C@@H](OC(=O)c2ccc(F)cc2C(F)(F)F)C(=O)C=CN1C(=O)Oc1ccccc1 (racemic) | Active
CC(C)[C@@H]1[C@@H](OC(=O)c2ccc(F)cc2C(F)(F)F)C(=O)C=CN1C(=O)Oc1ccccc1 (racemic) | Active
COc1ccc(C(=O)O[C@H]2C(=O)C=CN(C(=O)/C=C/c3ccccc3)[C@@H]2c2ccccc2)cc1 (racemic) | Active
C[C@@H]1[C@@H](OC(=O)c2ccc(F)cc2C(F)(F)F)C(=O)C=CN1C(=O)Oc1ccccc1 (racemic) | Active
Cc1csc([C@@H]2[C@@H](O)C(=O)C=CN2C(=O)Oc2ccccc2)c1 (racemic) | 90%
Cc1csc([C@@H]2[C@@H](OC(=O)N(C)c3ccccc3)C(=O)C=CN2C(=O)C2CC2)c1 (racemic) | 90%
Cc1csc([C@@H]2[C@@H](OC(=O)N(C)c3ccccc3)C(=O)C=CN2C(=O)Oc2ccccc2)c1 (racemic) | 90%
Cc1csc([C@@H]2[C@@H](OC(=O)N(C)c3ccccc3)C(=O)C=CN2C(=O)c2ccc(C(F)(F)F)nc2)c1 (racemic) | 90%
Cc1csc([C@@H]2[C@@H](OC(=O)c3ccc(F)cc3C(F)(F)F)C(=O)C=CN2C(=O)Oc2ccccc2)c1 (racemic) | Active
Cc1csc([C@H]2NC=CC(=O)[C@@H]2OC(=O)N(C)c2ccccc2)c1 (racemic) | 90%
N#Cc1ccc(C(=O)O[C@H]2C(=O)C=CN(C(=O)/C=C/c3ccccc3)[C@@H]2c2ccccc2)cc1 (racemic) | Active

These compounds were tested against T1, Androgen receptor (Homo sapiens) (assay: Inhibition of androgen receptor in human LNCAP cells assessed as decrease in TMPRSS2 mRNA expression at 5 uM by RT-PCR analysis relative to control). Conditions: not given.
Format: cell-based
Method in brief: as §1

Compound | inhibition
O=C(O[C@H]1C(=O)C=CN(C(=O)/C=C/c2ccccc2)[C@@H]1c1ccccc1)c1ccc(F)cc1C(F)(F)F (racemic) | Active
CC(C)(C)[Si](C)(C)O[C@H]1C(=O)C=CN(C(=O)C2CC2)[C@@H]1c1ccc2c(c1)OCO2 (racemic) | 90%
CC(C)(C)[Si](C)(C)O[C@H]1C(=O)C=CN(C(=O)Cc2ccccc2)[C@@H]1c1ccc2c(c1)OCO2 (racemic) | 90%
CC(C)(C)[Si](C)(C)O[C@H]1C(=O)C=CN(C(=O)Oc2ccccc2)[C@@H]1c1ccc2c(c1)OCO2 (racemic) | 90%
CC(C)(C)[Si](C)(C)O[C@H]1C(=O)C=CN(C(=O)Oc2ccccc2)[C@@H]1c1ccccc1 (racemic) | 90%
CC(C)(C)[Si](C)(C)O[C@H]1C(=O)C=CN(C(=O)c2ccc(C(F)(F)F)nc2)[C@@H]1c1ccc2c(c1)OCO2 (racemic) | 90%
CC(C)(C)[Si](C)(C)O[C@H]1C(=O)C=CN[C@@H]1c1ccc2c(c1)OCO2 (racemic) | 90%
CC(C)=C[C@@H]1[C@@H](OC(=O)c2ccc(F)cc2C(F)(F)F)C(=O)C=CN1C(=O)Oc1ccccc1 (racemic) | Active
CC(C)[C@@H]1[C@@H](OC(=O)c2ccc(F)cc2C(F)(F)F)C(=O)C=CN1C(=O)Oc1ccccc1 (racemic) | Active
COc1ccc(C(=O)O[C@H]2C(=O)C=CN(C(=O)/C=C/c3ccccc3)[C@@H]2c2ccccc2)cc1 (racemic) | Active
C[C@@H]1[C@@H](OC(=O)c2ccc(F)cc2C(F)(F)F)C(=O)C=CN1C(=O)Oc1ccccc1 (racemic) | Active
Cc1csc([C@@H]2[C@@H](O)C(=O)C=CN2C(=O)Oc2ccccc2)c1 (racemic) | 90%
Cc1csc([C@@H]2[C@@H](OC(=O)N(C)c3ccccc3)C(=O)C=CN2C(=O)C2CC2)c1 (racemic) | 90%
Cc1csc([C@@H]2[C@@H](OC(=O)N(C)c3ccccc3)C(=O)C=CN2C(=O)Oc2ccccc2)c1 (racemic) | 90%
Cc1csc([C@@H]2[C@@H](OC(=O)N(C)c3ccccc3)C(=O)C=CN2C(=O)c2ccc(C(F)(F)F)nc2)c1 (racemic) | 90%
Cc1csc([C@@H]2[C@@H](OC(=O)c3ccc(F)cc3C(F)(F)F)C(=O)C=CN2C(=O)Oc2ccccc2)c1 (racemic) | Active
Cc1csc([C@H]2NC=CC(=O)[C@@H]2OC(=O)N(C)c2ccccc2)c1 (racemic) | 90%
N#Cc1ccc(C(=O)O[C@H]2C(=O)C=CN(C(=O)/C=C/c3ccccc3)[C@@H]2c2ccccc2)cc1 (racemic) | Active

The compounds below were run on LNCaP (assay: Cytotoxicity against human LNCAP cells at 5.56 to 50 uM after 48 hrs by 7-AAD dye-based flow cytometric analysis). Conditions: not given.
Format: cell-based
Method in brief: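 LNCaP cells (RPMI 1640, 10% FBS, 37°C) exposed to compound for 48 h in 10% FBS medium; 1% DMSO as vehicle control. Viable cell count measured by flow cytometry using 7-AAD viability stain.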

Compound | Activity
O=C(O[C@H]1C(=O)C=CN(C(=O)/C=C/c2ccccc2)[C@@H]1c1ccccc1)c1ccc(F)cc1C(F)(F)F (racemic) | Non-toxic

What follows are compounds tested against T2, Androgen receptor (Homo sapiens, UniProt P10275) (assay: Displacement of Fluormone AL Green from androgen receptor ligand binding domain (unknown origin) after 4 hrs by fluorescence polarization assay). Conditions: not given.
T2 sequence (P10275 whole entry): T1 sequence (whole entry)

Compound | IC50
O=C(O[C@H]1C(=O)C=CN(C(=O)/C=C/c2ccccc2)[C@@H]1c1ccccc1)c1ccc(F)cc1C(F)(F)F (racemic) | 30.1 µM

The compounds below were run against T1, Androgen receptor (Homo sapiens). Conditions: LNCaP, at 0.5 to 3 µM.

Compound | inhibition
O=C(O[C@H]1C(=O)C=CN(C(=O)/C=C/c2ccccc2)[C@@H]1c1ccccc1)c1ccc(F)cc1C(F)(F)F (racemic) | inactive
